Values belong to the compound of their own block, whether it stands above or below them.
Key:
Interstitial collagenase [1] = molecular target: T1, Interstitial collagenase (Homo sapiens, UniProt P03956); experiment: In vitro inhibition of matrix metalloprotease-1
T1 sequence (P03956 whole entry): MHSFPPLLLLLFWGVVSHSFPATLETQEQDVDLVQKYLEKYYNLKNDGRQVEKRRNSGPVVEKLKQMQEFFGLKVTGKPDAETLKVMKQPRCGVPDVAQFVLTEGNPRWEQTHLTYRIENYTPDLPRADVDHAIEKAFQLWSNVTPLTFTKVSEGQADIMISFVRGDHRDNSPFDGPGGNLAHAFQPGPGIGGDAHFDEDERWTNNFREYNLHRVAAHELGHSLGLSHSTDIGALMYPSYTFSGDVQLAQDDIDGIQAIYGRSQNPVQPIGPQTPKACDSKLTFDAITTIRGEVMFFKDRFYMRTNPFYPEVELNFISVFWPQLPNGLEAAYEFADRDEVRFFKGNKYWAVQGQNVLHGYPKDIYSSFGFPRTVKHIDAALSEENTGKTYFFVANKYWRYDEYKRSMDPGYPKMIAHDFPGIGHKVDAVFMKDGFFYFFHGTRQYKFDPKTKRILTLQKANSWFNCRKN

[2] = molecular target: T2, Matrix metalloproteinase-9 (Homo sapiens, UniProt P14780); experiment: In vitro inhibition of matrix metalloprotease-9
In short: (§1)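 Each inhibitor concentration tested in triplicate. IC50 derived from a four-parameter logistic fit of the data within a single experiment, and the reported value is the mean of the triplicate values.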

Collagenase 3 [3] = molecular target: T3, Collagenase 3 (Homo sapiens, UniProt P45452); experiment: In vitro inhibition of matrix metalloprotease-13
[4] = molecular target: T4, Disintegrin and metalloproteinase domain-containing protein 17 (Homo sapiens, UniProt P78536); experiment: In vitro inhibition against tumor necrosis factor alpha converting enzyme at 10 uM concentration
In short: (§2)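 Single-point enzyme inhibition at 10 µM inhibitor, reported as percent inhibition. Full dose-response curves were run only where inhibition reached at least 60% at 10 µM.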

[5] = molecular target: T5, Interstitial collagenase (Homo sapiens) (UniProt P03956); experiment: Inhibition of Matrix metalloprotease-1 at 10 uM; in short: as §2
T5 sequence (whole entry): T1 sequence (P03956 whole entry)

[6] = molecular target: T4, Disintegrin and metalloproteinase domain-containing protein 17; experiment: Inhibition of Tumor necrosis factor alpha converting enzyme at 10 uM
[7] = molecular target: T2, Matrix metalloproteinase-9; experiment: Inhibition of Matrix metalloprotease-9 at 10 uM; in short: as §2
Mus musculus [8] = experiment: Compound was tested in vivo for inhibition using dialysis implant, value expressed relative to activity of CGS-27023 at dose 25 mg/kg(po) (66 +/- 4); assay type: functional
In short: (§3)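 Groups of mice dosed orally at 25 mg/kg with drug or vehicle carrying an implanted enzyme-containing dialysis bag. After 1 h of exposure, bag retrieved, and enzyme activity inside measured spectrophotometrically against bags from vehicle-treated mice. Percent inhibition expressed relative to CGS-27023 (set as 1) run as standard.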

Rattus norvegicus = experiment: Compound was tested in vivo for inhibition in rat sponge-wrapped cartilage model, value expressed relative to activity of CGS-27023 at dose 25 mg/kg (p.o.) in (52+/-4); assay type: functional; conditions: route oral
In short: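 Oral dosing at 25 mg/kg once daily for 3 weeks, with CGS-27023 as comparator. Read-out was percent inhibition of degradation of bovine cartilage in the sponge-wrapped implant.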

Mus musculus [9] = experiment: Compound was tested in vivo for inhibition using dialysis implant, value expressed relative to activity of CGS-27023 at dose 25 mg/kg(po)(53 +/-4); assay type: functional; in short: as §3
[10] = molecular target: T4, Disintegrin and metalloproteinase domain-containing protein 17; experiment: Inhibition of Tumor necrosis factor alpha converting enzyme
Mus musculus [11] = experiment: Compound was tested in vivo for inhibition using dialysis implant, value expressed relative to activity of CGS-27023 at dose 25 mg/kg (p.o.) (66+/-4); assay type: functional; conditions: route oral; in short: as §3
Mus musculus [12] = experiment: Compound was tested in vivo for inhibition using dialysis implant data, value expressed relative to activity of CGS-27023 at dose 25 mg/kg(po)(67 +/-3); assay type: functional; in short: as §3
Interstitial collagenase [13] = molecular target: T1, Interstitial collagenase; experiment: Inhibition of Matrix metalloprotease-1; in short: as §1
[14] = molecular target: T2, Matrix metalloproteinase-9; experiment: Inhibition of Matrix metalloprotease-9; in short: as §1
Collagenase 3 [15] = molecular target: T3, Collagenase 3; experiment: Inhibition of Matrix metalloprotease-13
Mus musculus [16] = experiment: Compound was tested in vivo for inhibition using dialysis implant, value expressed relative to activity of CGS-27023 at dose 25 mg/kg(po)(53 +/- 4); assay type: functional; in short: as §3
Mus musculus [17] = experiment: Compound was tested in vivo for inhibition using dialysis implant, values expressed relative to activity of CGS-27023 at dose 25 mg/kg(po)(68 +/-3); assay type: functional; in short: as §3
Mus musculus [18] = experiment: Compound was tested in vivo for inhibition using dialysis implant, values expressed relative to activity of CGS-27023 at dose 25 mg/kg(po)(60 +/-4); assay type: functional; in short: as §3
Mus musculus [19] = experiment: Compound was tested in vivo for inhibition using dialysis implant, value expressed relative to activity of CGS-27023 at dose 25 mg/kg(po) (77+/-3); assay type: functional; in short: as §3
Mus musculus [20] = experiment: Compound was tested in vivo for inhibition using dialysis implant data, value expressed relative to activity of CGS-27023 at dose 25 mg/kg(po) (73 +/-4); assay type: functional; in short: as §3

T2 sequence (P14780 whole entry): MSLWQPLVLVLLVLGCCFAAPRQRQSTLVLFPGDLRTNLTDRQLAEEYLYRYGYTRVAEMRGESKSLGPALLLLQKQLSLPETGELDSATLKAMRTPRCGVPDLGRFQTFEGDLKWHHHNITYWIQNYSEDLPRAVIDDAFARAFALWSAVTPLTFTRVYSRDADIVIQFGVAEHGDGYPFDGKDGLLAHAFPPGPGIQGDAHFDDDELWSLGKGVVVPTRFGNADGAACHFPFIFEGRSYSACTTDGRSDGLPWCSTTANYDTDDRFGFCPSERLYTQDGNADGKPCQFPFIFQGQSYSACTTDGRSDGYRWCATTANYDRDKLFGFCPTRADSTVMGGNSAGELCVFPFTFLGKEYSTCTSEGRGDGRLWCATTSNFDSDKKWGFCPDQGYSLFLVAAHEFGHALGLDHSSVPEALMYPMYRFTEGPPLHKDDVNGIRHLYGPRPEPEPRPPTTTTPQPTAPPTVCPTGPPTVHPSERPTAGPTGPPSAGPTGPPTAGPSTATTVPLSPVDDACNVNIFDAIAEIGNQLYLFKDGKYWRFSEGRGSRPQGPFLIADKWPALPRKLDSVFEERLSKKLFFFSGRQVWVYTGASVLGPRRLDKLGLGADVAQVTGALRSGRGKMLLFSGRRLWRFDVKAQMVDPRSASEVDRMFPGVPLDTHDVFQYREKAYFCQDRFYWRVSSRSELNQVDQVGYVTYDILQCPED
T4 sequence (P78536 whole entry, the tested form may be a part): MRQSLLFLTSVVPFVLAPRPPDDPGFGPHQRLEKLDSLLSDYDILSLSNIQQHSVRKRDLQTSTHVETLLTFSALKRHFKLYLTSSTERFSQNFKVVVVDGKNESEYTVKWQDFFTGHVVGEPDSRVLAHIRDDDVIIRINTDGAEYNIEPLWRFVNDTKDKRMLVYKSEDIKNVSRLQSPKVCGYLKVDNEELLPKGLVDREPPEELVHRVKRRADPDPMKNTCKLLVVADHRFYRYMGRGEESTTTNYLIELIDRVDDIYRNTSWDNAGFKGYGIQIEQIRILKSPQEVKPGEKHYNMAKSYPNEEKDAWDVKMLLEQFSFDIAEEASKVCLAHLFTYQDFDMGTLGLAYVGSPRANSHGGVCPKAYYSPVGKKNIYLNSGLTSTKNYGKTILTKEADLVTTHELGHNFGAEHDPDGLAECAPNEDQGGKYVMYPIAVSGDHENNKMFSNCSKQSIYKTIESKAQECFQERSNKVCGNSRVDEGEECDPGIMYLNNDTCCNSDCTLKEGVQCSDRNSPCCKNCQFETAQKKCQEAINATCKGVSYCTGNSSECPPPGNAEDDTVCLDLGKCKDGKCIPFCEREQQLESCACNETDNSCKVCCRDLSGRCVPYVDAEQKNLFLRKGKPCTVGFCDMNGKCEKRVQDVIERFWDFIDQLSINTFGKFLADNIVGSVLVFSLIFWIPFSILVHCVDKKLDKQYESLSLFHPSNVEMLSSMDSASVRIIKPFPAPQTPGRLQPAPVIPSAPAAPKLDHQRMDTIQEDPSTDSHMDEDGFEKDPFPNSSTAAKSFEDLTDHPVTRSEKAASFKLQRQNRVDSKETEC

Compound: CCCCCCCCS(=O)(=O)C(C)(Cc1ccc(OCCN2CCCCC2)cc1)C(=O)NO (centres undefined)
IC50 (Interstitial collagenase [1]): 10 nM
IC50 [2]: 23 nM
IC50 (Collagenase 3 [3]): 55 nM
inhibition [4]: 65%

Compound: COc1ccc(S(=O)(=O)C(C)(Cc2ccc(OCCN(C(C)C)C(C)C)cc2)C(=O)NO)cc1 (centres undefined)
inhibition [6]: 31%

Compound: COc1ccc(S(=O)(=O)C(C)(Cc2cccnc2)C(=O)NO)cc1 (centres undefined)
inhibition [4]: 17%

Compound: CC(Cc1ccc(OCCN2CCCCC2)cc1)(C(=O)NO)S(=O)(=O)c1cccs1 (centres undefined)
IC50 (Interstitial collagenase [1]): 99 nM
IC50 [2]: 79 nM
IC50 (Collagenase 3 [3]): 85 nM
inhibition [4]: 51%

Compound: COc1ccc(S(=O)(=O)C(C)(Cc2ccc(OCCN3CCCCCC3)cc2)C(=O)NO)cc1 (centres undefined)
inhibition in vivo at 25 mg/kg (Mus musculus [8]): 65%
inhibition in vivo at 25 mg/kg (Rattus norvegicus): 67%
inhibition [4]: 29%

Compound: COc1ccc(S(=O)(=O)C(CCC(C)C)(Cc2cccnc2)C(=O)NO)cc1 (centres undefined)
inhibition [4]: 41%

Compound: CCCCOc1ccc(S(=O)(=O)C(C)(Cc2ccc(OCCN3CCCCC3)cc2)C(=O)NO)cc1 (centres undefined)
IC50 [2]: 3 nM
inhibition in vivo at 25 mg/kg (Mus musculus [9]): 64%
inhibition [4]: 30%

Compound: COc1ccc(S(=O)(=O)C(C)(Cc2ccc(-c3ccccc3)cc2)C(=O)NO)cc1 (centres undefined)
inhibition [4]: 17%

Compound: C=CCC(CC=C)(C(=O)NO)S(=O)(=O)c1ccc(OC)cc1
inhibition [4]: 7%

Compound: COc1ccc(S(=O)(=O)C(Cc2ccccc2)C(=O)NO)cc1 (centres undefined)
IC50 (Collagenase 3 [3]): 100 nM

Compound: C#CCC(CC#C)(C(=O)NO)S(=O)(=O)c1ccc(OC)cc1
inhibition [4]: 20%

Compound: CCCCCCCC[C@@](Cc1cccnc1)(C(=O)NO)S(=O)(=O)c1ccc(OC)cc1
IC50 [10]: 669 nM

Compound: COc1ccc(S(=O)(=O)C(C)(Cc2ccccc2)C(=O)NO)cc1 (centres undefined)
inhibition [4]: 15%

Compound: COc1ccc(S(=O)(=O)C(C)(Cc2ccc(OCCN3CCOCC3)cc2)C(=O)NO)cc1 (centres undefined)
IC50 (Interstitial collagenase [1]): 413 nM
IC50 [2]: 21 nM
inhibition in vivo at 25 mg/kg (Mus musculus [12]): 48%
inhibition [4]: 47%

Compound: CCCC[C@@](Cc1cccnc1)(C(=O)NO)S(=O)(=O)c1ccc(OC)cc1
inhibition [7]: 88%
IC50 [10]: 764 nM

Compound: COc1ccc(S(=O)(=O)[C@](C)(Cc2ccc(OCCN3CCCCC3)cc2)C(=O)NO)cc1 (stereo in doubt; form 2)
IC50 (Interstitial collagenase [1]): 154 nM
IC50 [2]: 5 nM
inhibition in vivo at 25 mg/kg (Mus musculus [17]): 69%

Compound: C#CCC(Cc1cccnc1)(C(=O)NO)S(=O)(=O)c1ccc(OC)cc1 (centres undefined)
IC50 (Collagenase 3 [3]): 32 nM
inhibition [4]: 23%

Compound: CC(C)=CCC(CC=C(C)C)(C(=O)NO)S(=O)(=O)c1ccc(C)cc1
IC50 (Collagenase 3 [3]): 6 nM
inhibition [4]: 36%

Compound: COc1ccc(S(=O)(=O)C(C)(Cc2ccc(OCCN3CCCCC3)cc2)C(=O)NO)cc1 (centres undefined)
inhibition in vivo at 25 mg/kg (Mus musculus [19]): 78%
inhibition in vivo at 25 mg/kg (Rattus norvegicus): 69%
inhibition [4]: 41%

Compound: CCCCCCCCS(=O)(=O)C(C)(Cc1ccccc1)C(=O)NO (centres undefined)
inhibition [4]: 1%

More lines, main results first:

IC50 (Interstitial collagenase [1]): 1000 nM
Compound: COc1ccc(S(=O)(=O)C(Cc2cccnc2)(CC(C)C)C(=O)NO)cc1 (centres undefined)
inhibition [4]: 42%

inhibition [5]: 18%
Compound: CCCCCCCCCCCCC(C(=O)NO)S(=O)(=O)c1ccc(OC)cc1 (centres undefined)

inhibition [5]: 30%
Compound: CCCC(CCC)(C(=O)NO)S(=O)(=O)c1ccc(OC)cc1
inhibition [4]: 24%

inhibition [7]: 27%
Compound: COc1ccc(S(=O)(=O)C(C(=O)NO)C(C)C)cc1 (centres undefined)
inhibition [4]: 52%

IC50 (Interstitial collagenase [1]): 299 nM
IC50 [2]: 16 nM
IC50 (Collagenase 3 [3]): 12 nM
Compound: COc1ccc(S(=O)(=O)C(C)(C/C=C/c2ccccc2)C(=O)NO)cc1 (centres undefined)
inhibition [4]: 65%

IC50 [2]: 8 nM
Compound: COc1ccc(S(=O)(=O)C(C)(Cc2ccc3ccccc3c2)C(=O)NO)cc1 (centres undefined)

IC50 (Interstitial collagenase [1]): 14 nM
IC50 [2]: 4 nM
IC50 (Collagenase 3 [3]): 2 nM
Compound: CCN(CC)COc1ccc(CC(C)(C(=O)NO)S(=O)(=O)c2ccc(-c3ccco3)cc2)cc1 (centres undefined)
inhibition [4]: 45%

IC50 [2]: 13 nM
IC50 (Collagenase 3 [3]): 15 nM
Compound: CCN(CC)CCOc1ccc(CC(C)(C(=O)NO)S(=O)(=O)c2ccc(OC)cc2)cc1 (centres undefined)
inhibition in vivo at 25 mg/kg (Mus musculus [11]): 68%
inhibition [4]: 39%

IC50 [2]: 0.5 nM
Compound: COc1ccc(S(=O)(=O)C(CC=C(C)C)(CC=C(C)C)C(=O)NO)cc1

IC50 (Interstitial collagenase [13]): 627 nM
IC50 [14]: 11 nM
IC50 (Collagenase 3 [15]): 16 nM
Compound: CCOc1ccc(S(=O)(=O)C(C)(Cc2ccc(OCCN(CC)CC)cc2)C(=O)NO)cc1 (centres undefined)
inhibition in vivo at 25 mg/kg (Mus musculus [16]): 74%

inhibition [5]: 8%
Compound: CCCCC(C(=O)NO)S(=O)(=O)c1ccc(OC)cc1 (centres undefined)
inhibition [4]: 54%

IC50 (Interstitial collagenase [1]): 10 nM
Compound: COc1ccc(CS(=O)(=O)C(C)(Cc2ccccc2)C(=O)NO)cc1 (centres undefined)
inhibition [4]: 3%

IC50 (Interstitial collagenase [1]): 2530 nM
IC50 [2]: 112 nM
Compound: COc1ccc(S(=O)(=O)[C@](C)(Cc2ccc(OCCN3CCCCC3)cc2)C(=O)NO)cc1 (stereo in doubt; form 1)
inhibition in vivo at 25 mg/kg (Mus musculus [18]): 15%

IC50 (Interstitial collagenase [1]): 49 nM
IC50 [2]: 49 nM
IC50 (Collagenase 3 [3]): 37 nM
Compound: CC(Cc1ccccc1)(C(=O)NO)S(=O)(=O)c1cccs1 (centres undefined)
inhibition [4]: 20%

IC50 [2]: 7 nM
Compound: COc1ccc(S(=O)(=O)C(C)(Cc2ccc(OCCCN3CCN(c4cccc(Cl)c4)CC3)cc2)C(=O)NO)cc1 (centres undefined)
inhibition [4]: 40%
inhibition in vivo at 25 mg/kg (Mus musculus [20]): 72%

From ChEMBL document CHEMBL1145786, “Synthesis and structure-activity relationship of alpha-sulfonylhydroxamic acids as novel, orally active matrix metalloproteinase inhibitors for the treatment of osteoarthritis” (J Med Chem, 2003)
